Laboratory results published in ChEMBL document CHEMBL1153963, “Phenanthrene-based tylophorine-1 (PBT-1) inhibits lung cancer cell growth through the Akt and NF-kappaB pathways” (J Med Chem, 2009).
Activity calls are given as the source filed them. The calls are words filed in the database; no cut-off is given here.

Assays:
[1] = system: CL1-0; test: Inhibition of TNF-alpha-induced NF-kappaB transcriptional in human CL1-0 cells by luciferase reporter gene assay; assay type: cell-based
Method in brief: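 CL1-0 cells transiently co-transfected with pNF-κB-Luc (0.2 µg) and pSV-β-galactosidase (1 µg) via lipofectamine; after 20 h switched to serum-free medium, pretreated 1 h, then stimulated with TNF-α for 4 h; luciferase normalized to β-galactosidase; n=3 independent transfections, mean ± SD.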

[2] = molecular target: T1, Inhibitor of nuclear factor kappa-B kinase subunit beta (Homo sapiens) (UniProt O14920); test: Effect on IKK-beta activity in TNF-alpha-stimulated human CL1-0 cells by Western blot; assay type: cell-based
T1 sequence (whole entry): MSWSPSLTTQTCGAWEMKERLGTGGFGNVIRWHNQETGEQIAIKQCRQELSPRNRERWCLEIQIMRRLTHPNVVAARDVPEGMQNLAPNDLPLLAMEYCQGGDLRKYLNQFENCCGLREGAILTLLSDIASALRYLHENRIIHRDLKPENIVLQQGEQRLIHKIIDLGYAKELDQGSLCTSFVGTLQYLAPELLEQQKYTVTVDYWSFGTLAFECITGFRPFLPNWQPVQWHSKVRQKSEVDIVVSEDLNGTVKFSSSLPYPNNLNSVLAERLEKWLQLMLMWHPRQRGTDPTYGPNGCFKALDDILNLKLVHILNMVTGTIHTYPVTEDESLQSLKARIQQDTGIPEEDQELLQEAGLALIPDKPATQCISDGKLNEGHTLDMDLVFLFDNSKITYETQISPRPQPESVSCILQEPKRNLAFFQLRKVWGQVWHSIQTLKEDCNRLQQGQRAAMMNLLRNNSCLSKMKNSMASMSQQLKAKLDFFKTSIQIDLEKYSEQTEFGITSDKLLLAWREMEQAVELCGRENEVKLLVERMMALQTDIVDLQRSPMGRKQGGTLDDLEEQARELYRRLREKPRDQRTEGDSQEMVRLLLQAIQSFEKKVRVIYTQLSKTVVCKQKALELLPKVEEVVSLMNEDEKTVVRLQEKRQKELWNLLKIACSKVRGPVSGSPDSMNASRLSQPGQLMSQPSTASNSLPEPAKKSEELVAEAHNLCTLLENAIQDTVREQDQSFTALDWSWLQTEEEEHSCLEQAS
Method in brief: (§1)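 CL1-0 cells serum-starved overnight, pretreated with various drug concentrations, then stimulated with TNF-α for 4 h. Lysates (50 µg) resolved by 10% SDS-PAGE, blotted, probed with specific antibodies in TBS pH 7.5/0.05% Tween 20/5% milk, HRP secondaries, chemiluminescent film detection; a representative blot shown.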

[3] = system: A549; test: Decrease in NF-kappaB1 binding affinity to NF-kappaB response element on COX2 promoter in human A549 cells by chromatin immunoprecipitation assay; assay type: functional, cell-based
Method in brief: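 A549 cells, untreated or treated with drug plus TNF-α for 4 h, cross-linked with 1% formaldehyde (quenched with 0.125 M glycine), lysed, sonicated 12 W for 45 s, immunoprecipitated overnight at 4 °C with anti-RelA, anti-p50 or anti-RelB, collected on protein A/G beads. Cross-links reversed at 65 °C overnight; COX-2 promoter (nt -359 to +106) PCR-amplified 35 cycles, 2% agarose gel, input chromatin as control.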

[4] = system: CL1-0; test: Decrease in RelA protein level in TNF-alpha-stimulated human CL1-0 cells by Western blot; assay type: functional, cell-based; method in brief: as §1
[5] = Cell cycle arrest in human CL1-0 cells assessed as accumulation at S phase after 12 hrs by flow cytometry; assay type: functional, cell-based
Method in brief: (§2)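 CL1-0 cells seeded at 2×10^5 per 60 mm dish, incubated 24 h, then exposed to various drug concentrations for 2, 6, 12, 16 or 24 h. Harvested cells fixed in cold 70% ethanol at 4 °C for 16 h, treated with RNase A (20 µg/mL, 37 °C, 30 min), stained with propidium iodide (50 µg/mL, 4 °C, 30 min), analysed at once by flow cytometry for phase distribution.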

[6] = Cell cycle arrest in human CL1-0 cells assessed as increase in accumulation at G2/M phase by flow cytometry; assay type: functional, cell-based; settings: TDE = time-dependent effect; method in brief: as §2
[7] = molecular target: RAC-alpha serine/threonine-protein kinase (Homo sapiens) (UniProt P31749); test: Inhibition of TNF-alpha-induced AKT activation in human CL1-0 cells by Western blot; assay type: cell-based
Sequence of RAC-alpha serine/threonine-protein kinase (Homo sapiens) (P31749 whole entry): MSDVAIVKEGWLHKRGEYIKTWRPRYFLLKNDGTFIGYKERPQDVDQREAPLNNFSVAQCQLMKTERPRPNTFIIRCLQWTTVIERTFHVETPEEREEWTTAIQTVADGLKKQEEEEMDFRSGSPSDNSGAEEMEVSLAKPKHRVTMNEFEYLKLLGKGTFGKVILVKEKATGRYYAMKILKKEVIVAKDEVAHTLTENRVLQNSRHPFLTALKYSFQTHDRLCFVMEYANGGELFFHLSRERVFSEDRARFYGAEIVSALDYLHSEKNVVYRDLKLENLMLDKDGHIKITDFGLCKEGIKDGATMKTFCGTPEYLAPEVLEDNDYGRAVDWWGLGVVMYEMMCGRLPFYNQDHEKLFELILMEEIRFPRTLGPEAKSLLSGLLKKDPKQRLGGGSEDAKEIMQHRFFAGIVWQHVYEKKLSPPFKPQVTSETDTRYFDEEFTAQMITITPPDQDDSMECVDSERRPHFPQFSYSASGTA
Method in brief: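 CL1-0 (and A549) cells serum-starved overnight, pretreated at various concentrations, then TNF-α stimulated for 4 h; extracts immunoblotted for p-Akt, Akt, IKKα, p-IKKα/β; representative blot shown.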

[8] = Cell cycle arrest in human CL1-0 cells assessed as accumulation at G2/M phase after 2 hrs by flow cytometry; assay type: functional, cell-based; method in brief: as §2
[9] = Cell cycle arrest in human CL1-0 cells assessed as accumulation at S phase after 2 hrs by flow cytometry; assay type: functional, cell-based; method in brief: as §2
[10] = Cell cycle arrest in human CL1-0 cells assessed as accumulation at S phase after 16 hrs by flow cytometry; assay type: functional, cell-based; method in brief: as §2
[11] = system: CL1-0; test: Induction of apoptosis in human CL1-0 cells assessed as PARP1 cleavage by Western blot; assay type: functional, cell-based
[12] = Cell cycle arrest in human CL1-0 cells assessed as accumulation at S phase after 6 hrs by flow cytometry; assay type: functional, cell-based; method in brief: as §2
[13] = Cell cycle arrest in human CL1-0 cells assessed as accumulation at G0/G1 phase after 6 hrs by flow cytometry; assay type: functional, cell-based; method in brief: as §2
[14] = molecular target: RAC-alpha serine/threonine-protein kinase (Homo sapiens) (UniProt P31749); test: Inhibition of AKT phosphorylation in human CL1-0 cells by Western blot; assay type: cell-based
Method in brief: (§3)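 Western blot of CL1-0 cells after 24 h at increasing concentrations; probed for p-Akt, Akt and IκB; 50 µg lysate on 10% SDS-PAGE, HRP secondary, chemiluminescence on film.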

[15] = system: CL1-0; test: Increase in IkappaB protein level in human CL1-0 cells by Western blot; assay type: functional, cell-based; method in brief: as §3
[16] = system: CL1-0; test: Induction of cyclin B1 protein accumulation in human CL1-0 cells at 0.5 ug/mL after 24 hrs by Western blot; assay type: functional, cell-based
Method in brief: (§4)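 CL1-0 cells exposed to rising concentrations for 24 h, or to 0.5 µg/mL over a time course; 50 µg lysate resolved by 10% SDS-PAGE, blotted, probed with cyclin/CDK-inhibitor antibodies in TBS-Tween/5% milk, HRP secondary, chemiluminescent film detection.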

[17] = Cell cycle arrest in human CL1-0 cells assessed as accumulation at G0/G1 phase after 12 hrs by flow cytometry; assay type: functional, cell-based; method in brief: as §2
[18] = system: CL1-0; test: Suppression of colony formation of human CL1-0 cells assessed as reduction of cell colonies after 10 to 14 days; assay type: functional, cell-based
[19] = Cell cycle arrest in human CL1-0 cells assessed as accumulation at G2/M phase after 16 hrs by flow cytometry; assay type: functional, cell-based; method in brief: as §2
[20] = system: CL1-0; test: Effect on cyclin E protein expression in human CL1-0 cells at 0.5 ug/mL after 24 hrs by Western blot; assay type: functional, cell-based; method in brief: as §4
[21] = system: CL1-0; test: Decrease in IkappaB protein level in TNF-alpha-stimulated human CL1-0 cells by Western blot; assay type: functional, cell-based; method in brief: as §1
[22] = Cell cycle arrest in human CL1-0 cells assessed as accumulation at G2/M phase after 12 hrs by flow cytometry; assay type: functional, cell-based; method in brief: as §2
[23] = system: CL1-0; test: Effect on p27 protein expression in human CL1-0 cells at 0.5 ug/mL after 24 hrs by Western blot; assay type: functional, cell-based; method in brief: as §4

Activity [2]: inactive
Activity [7]: Active
Activity [14]: Dose-dependent effect
SMILES: COc1ccc2c(CN3CCC(CO)CC3)cc3cc4c(cc3c2c1)OCO4
Activity [1]: Dose-dependent effect
Activity [3]: Active
Activity [4]: Active
Activity [5]: 23.9%
Activity [6]: tde
Activity [8]: 25.4%
Activity [9]: 15.1%
Activity [10]: 34.1%
Activity [11]: Active
Activity [12]: 15.8%
Activity [13]: 52.5%
Activity [15]: Dose-dependent effect
Activity [16]: Active
Activity [17]: 41.7%
Activity [18]: Dose-dependent effect
Activity [19]: 33.6%
Activity [20]: inactive
Activity [21]: Active
Activity [22]: 27%
Activity [23]: inactive
